The source made the active and inactive calls. The calls are words filed in the database; no cut-off is given here.
Columns and labels:
KB [1] = assay: Antiproliferative activity against human KB cells after 48 hrs by MTT assay; assay type: functional, cell-based
Outline: (§1)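 MTT assay after 48 h incubation with compound. MTT (5.0 mg/mL stock in RPMI-1640) was added and incubated a further 4 h at 37 °C. Formazan was dissolved in DMSO and absorbance read at 570 nm. IC50 is the concentration giving 50% decrease in cell growth, computed from dose-effect analysis. Triplicate wells, three independent experiments, values are means.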

SMMC-7721 = assay: Antiproliferative activity against human SMMC7721 cells after 48 hrs by MTT assay; assay type: functional, cell-based; settings: SMMC-7721, 48 h; outline: as §1
[2] = Inhibition of PKC by […] assay
Outline: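 Recombinant PKC was incubated with reaction mixture containing a fluorescent PepTag PKC-specific peptide substrate at 30 °C for 30 min, then stopped by boiling. Phosphorylated (−1) and nonphosphorylated (+1) peptide were separated on 0.8% agarose in 50 mM Tris-HCl pH 8.0 at 100 V for 15 min and visualized under UV. IC50 values are means of three experiments.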

A549 = assay: Antiproliferative activity against human A549 cells after 48 hrs by MTT assay; assay type: functional, cell-based; settings: A549, 48 h; outline: as §1
K562 = assay: Antiproliferative activity against human K562 cells after 48 hrs by MTT assay; assay type: functional, cell-based; settings: K562, 48 h; outline: as §1
[3] = Antiproliferative activity against human ECA109 cells after 48 hrs by MTT assay; assay type: functional, cell-based; settings: ECa-109, 48 h; outline: as §1
KB [4] = assay: Induction of apoptosis in human KB cells assessed as DNA fragmentation at 10 uM after 48 hrs by agarose gel electrophoresis; assay type: functional, cell-based
Outline: (§2)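 KB cells were treated 48 h with 10 or 20 µM, then lysed in EDTA/Tris pH 8.0/SDS/proteinase K buffer at 37 °C for 12 h, followed by RNase 1 h at 37 °C. DNA was phenol/chloroform extracted and ethanol precipitated, then run on 1.5% agarose gel with ethidium bromide and photographed for laddering.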

KB [5] = assay: Antiproliferative activity against human KB cells at 20 uM after 48 hrs by light microscopy
KB [6] = assay: Induction of apoptosis in human KB cells assessed as increase in JNK expression at 20 uM after 48 hrs by Western blotting; assay type: functional, cell-based
Outline: (§3)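 KB cells were treated 48 h with 10 or 20 µM, then lysed in NaCl/Tris pH 8.0/EGTA/EDTA/NaF/β-glycerophosphate/Triton/NP-40/PMSF buffer. Protein was quantified by BCA. Equal protein was run on 10–12% Tris-glycine gels and blotted. Blots were probed for JNK, Bax, Bcl-2, procaspase-9, procaspase-3 and tubulin, with HRP secondary and ECL detection. Bax/Bcl-2 ratio was derived from the blots.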

KB [7] = assay: Induction of apoptosis in human KB cells assessed as increase in caspase 3/7 activity at 10 uM after 48 hrs; assay type: functional, cell-based
Outline: (§4)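 KB cells were cultured 48 h with 10 or 20 µM, then caspase-3/7 activity was measured with a Caspase-Glo 3/7 kit per the kit protocol and compared with control cells.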

KB [8] = assay: Induction of apoptosis in human KB cells assessed as decrease in procaspase-9 expression at 20 uM after 48 hrs by Western blotting; assay type: functional, cell-based; outline: as §3
KB [9] = assay: Induction of apoptosis in human KB cells assessed as decrease in BCL-2 expression at 20 uM after 48 hrs by Western blotting; assay type: functional, cell-based; outline: as §3
KB [10] = assay: Induction of apoptosis in human KB cells assessed as increase in caspase 3/7 activity at 20 uM after 48 hrs; assay type: functional, cell-based; outline: as §4
KB [11] = assay: Induction of apoptosis in human KB cells assessed as decrease in procaspase-3 expression at 20 uM after 48 hrs by Western blotting; assay type: functional, cell-based; outline: as §3
KB [12] = assay: Induction of apoptosis in human KB cells assessed as increase in Bax/Bcl-2 ratio at 20 uM after 48 hrs by Western blotting; assay type: functional, cell-based; outline: as §3
KB [13] = assay: Antiproliferative activity against human KB cells at 10 uM after 48 hrs by MTT assay; assay type: functional, cell-based
KB [14] = assay: Induction of apoptosis in human KB cells assessed as DNA fragmentation at 20 uM after 48 hrs by agarose gel electrophoresis; assay type: functional, cell-based; outline: as §2

SMILES	IC50 (KB [1]) [µM]	IC50 (SMMC-7721) [µM]	IC50 [2] [µM]	IC50 (A549) [µM]	IC50 (K562) [µM]	IC50 [3] [µM]	Activity (KB [4])	Activity (KB [5])	Activity (KB [6])	Activity (KB [7])	Activity (KB [8])	Activity (KB [9])	Activity (KB [10])	Activity (KB [11])	Activity (KB [12])	Activity (KB [13])	Activity (KB [14])
Cn1cc(C2=C(c3nn(CCCn4cccc4)c4ncccc34)C(=O)NC2=O)c2ccccc21	> 100	> 100	1.1	> 100	21.6	> 100	–	–	–	–	–	–	–	–	–	–	–
Cn1cc(C2=C(c3nn(CCCn4ccnc4)c4ncccc34)C(=O)N(c3ccccc3)C2=O)c2ccccc21	6.8	34.8	> 10	1.56	5.51	1.44	–	–	–	–	–	–	–	–	–	–	–
Cn1cc(C2=C(c3n[nH]c4ncccc34)C(=O)N(c3ccccc3)C2=O)c2ccccc21	> 100	> 100	> 10	> 100	3.26	> 100	–	–	–	–	–	–	–	–	–	–	–
Cn1cc(C2=C(c3nn(CCn4ccnc4)c4ncccc34)C(=O)NC2=O)c2ccccc21	> 100	> 100	9.1	> 100	> 100	> 100	–	–	–	–	–	–	–	–	–	–	–
Cn1cc(C2=C(c3nn(CCCN4CCCCC4)c4ncccc34)C(=O)N(c3cccc4ccccc34)C2=O)c2ccccc21	13.4	0.22	> 10	2.82	3.18	1.83	–	–	–	–	–	–	–	–	–	–	–
Cn1cc(C2=C(c3nn(CCCN4CCCCC4)c4ncccc34)C(=O)NC2=O)c2ccccc21	98	7.67	0.65	> 100	5.96	42.3	–	–	–	–	–	–	–	–	–	–	–
Cn1cc(C2=C(c3nn(CCCn4cccc4)c4ncccc34)C(=O)N(c3ccccc3)C2=O)c2ccccc21	> 100	> 100	> 10	> 100	36.6	> 100	–	–	–	–	–	–	–	–	–	–	–
CN1CCN(CCCn2nc(C3=C(c4cn(C)c5ccccc45)C(=O)NC3=O)c3cccnc32)CC1	> 100	> 100	1.86	> 100	46.7	> 100	–	–	–	–	–	–	–	–	–	–	–
Cn1cc(C2=C(c3nn(CCCN4CCCCC4)c4ncccc34)C(=O)N(c3ccccc3)C2=O)c2ccccc21	5.6	3.05	> 10	20.6	3.79	12.3	Active	Active	Active	Active	Active	Active	Active	Active	Active	Active	Active
Cn1cc(C2=C(c3nn(CCCCn4ccnc4)c4ncccc34)C(=O)NC2=O)c2ccccc21	> 100	29.2	0.86	2.38	31.8	23.5	–	–	–	–	–	–	–	–	–	–	–
CN(C)CCCn1nc(C2=C(c3cn(C)c4ccccc34)C(=O)NC2=O)c2cccnc21	> 100	> 100	0.72	> 100	50.4	> 100	–	–	–	–	–	–	–	–	–	–	–
Cn1cc(C2=C(c3nn(CCCN4CCCCC4)c4ncccc34)C(=O)N(c3ccc(Cl)cc3)C2=O)c2ccccc21	> 100	> 100	> 10	28.7	1.8	> 100	–	–	–	–	–	–	–	–	–	–	–
Cn1cc(C2=C(c3n[nH]c4ncccc34)C(=O)NC2=O)c2ccccc21	62	> 100	> 10	> 100	> 100	46.1	–	–	–	–	–	–	–	–	–	–	–
Cn1cc(C2=C(c3nn(CCCCn4ccnc4)c4ncccc34)C(=O)N(c3ccccc3)C2=O)c2ccccc21	47.3	1.76	> 10	21.7	5.03	7.54	–	–	–	–	–	–	–	–	–	–	–
Cn1cc(C2=C(c3nn(CCCN4CCOCC4)c4ncccc34)C(=O)NC2=O)c2ccccc21	> 100	> 100	5.95	> 100	> 100	> 100	–	–	–	–	–	–	–	–	–	–	–
Cn1cc(C2=C(c3nn(CCCn4ccnc4)c4ncccc34)C(=O)NC2=O)c2ccccc21	> 100	> 100	0.9	> 100	13.8	> 100	–	–	–	–	–	–	–	–	–	–	–
Cn1cc(C2=C(c3nn(CCCO)c4ncccc34)C(=O)NC2=O)c2ccccc21	> 100	> 100	3.15	> 100	85.8	> 100	–	–	–	–	–	–	–	–	–	–	–
O=C1NC(=O)C(c2c[nH]c3ccccc23)=C1c1c[nH]c2ccccc12 [RO-316233]	53.8	> 100	0.35	56.6	17.5	83.5	–	–	–	–	–	–	–	–	–	–	–
COc1ccc(N2C(=O)C(c3cn(C)c4ccccc34)=C(c3nn(CCCN4CCCCC4)c4ncccc34)C2=O)cc1	44	1.74	> 10	30.3	> 100	3.34	–	–	–	–	–	–	–	–	–	–	–
Cn1cc(C2=C(c3nn(CCCn4cncn4)c4ncccc34)C(=O)NC2=O)c2ccccc21	> 100	> 100	2.2	> 100	> 100	> 100	–	–	–	–	–	–	–	–	–	–	–
Cn1cc(C2=C(c3nn(CCCN4CCCCC4)c4ncccc34)C(=O)N(c3ccccn3)C2=O)c2ccccc21	> 100	> 100	> 10	> 100	> 100	7.3	–	–	–	–	–	–	–	–	–	–	–
Cn1cc(C2=C(c3nn(CCCn4cncn4)c4ncccc34)C(=O)N(c3ccccc3)C2=O)c2ccccc21	> 100	> 100	> 10	> 100	> 100	> 100	–	–	–	–	–	–	–	–	–	–	–
Cn1cc(C2=C(c3n[nH]c4ncccc34)C(=O)N(c3cccc4ccccc34)C2=O)c2ccccc21	> 100	> 100	> 10	> 100	> 100	> 100	–	–	–	–	–	–	–	–	–	–	–
Cn1cc(C2=C(c3nn(CCn4ccnc4)c4ncccc34)C(=O)N(c3ccccc3)C2=O)c2ccccc21	> 100	> 100	> 10	43.1	26.4	8.77	–	–	–	–	–	–	–	–	–	–	–
CN(C)CCCn1nc(C2=C(c3cn(C)c4ccccc34)C(=O)N(c3ccccc3)C2=O)c2cccnc21	14.1	31.2	> 10	13	1.7	5.84	–	–	–	–	–	–	–	–	–	–	–
